The nature of data set [1]: Lipophilicity, log D of the compound at pH 7.4. The following applies: buffer. Type of data set: physicochemical.
Data set [2] in a line: Oral bioavailability in rat. In kind it is ADME, organism-based. As to conditions: in vivo.
The nature of data set [3]: Cmax in dog at 1 mg/kg, po and iv. The following applies: in vivo. More on the design: dose 1 mg/kg, route oral. In kind it is ADME, organism-based, Canis lupus familiaris.
Another data set relates to Canis familiaris. Nature of the data set: Volume of distribution at steady state in dog at 1 mg/kg, po and iv. Type of data set: ADME, organism-based, Canis lupus familiaris. The arrangement: dose 1 mg/kg, route oral. As to conditions: in vivo.
Data set [4] can be described thus: Oral bioavailability in dog at 1 mg/kg. In kind it is ADME, organism-based, Canis lupus familiaris. As to conditions: in vivo.
Data set [5] is described as follows: Apparent permeability across apical to basolateral side in MDCK cells at 10 uM. Type of data set: ADME, cell-based, Canis lupus familiaris. The following applies: dog. Put shortly: (§1)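 Test compound at […] incubated on cultured MDCK cell monolayers. Apparent permeability measured in both directions, apical to basolateral and basolateral to apical.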
A short description of data set [6]: Aqueous solubility in phosphate buffer at pH 7.4 after 24 hrs. In kind it is physicochemical. Put shortly:
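Solubility measured on crystalline material in aqueous phosphate buffer, pH 7.4, after 24 h at 25 °C.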

A short description of data set [7]: Apparent permeability across basolateral to apical side in MDCK cells at 10 uM. In kind it is ADME, cell-based, Canis lupus familiaris. The following applies: dog. Put shortly:
as §1

The text below walks through data of ChEMBL document CHEMBL2157961, “Optimisation of pharmacokinetic properties in a neutral series of 11β-HSD1 inhibitors” (Bioorg Med Chem Lett, 2012).

Converted amounts (≈) assume the structure as drawn.

Usually logD stands for the decadic logarithm of the distribution of all forms, ionised or not, between an organic phase and buffer at a given pH. As for `CCCSc1ncncc1C(=O)N[C@H]1C2CC3CC1C[C@](O)(C3)C2`, the logD in data set [1] was 2. Further, in data set [2], the bioavailability turned out to be 0%.

For orientation: Cmax means the maximum level reached in the sampled fluid or tissue. Molecule `CCCSc1nc(C)ccc1C(=O)N[C@H]1C2CC3CC1C[C@](O)(C3)C2` displayed a logD in data set [1] of 2.8. In addition, the Cmax in data set [3] was determined as 150 nM. The molecule also came in with a Vdss in the data set on Canis familiaris of 0.4 L/kg. For the same molecule, the bioavailability in data set [2] was determined as 63%; in data set [4], 5%.

In data set [1], `CCCSc1nc(C)ncc1C(=O)N[C@H]1C2CC3CC1C[C@](O)(C3)C2` gave a logD of 2.5. Besides, in data set [3], the concentration peaked (Cmax) at 490 nM. The Vdss in the data set with Canis familiaris turned out to be 0.3 L/kg. Moreover, the bioavailability is 74% in data set [2] and 110% in data set [4].

For `CCCSc1nc(NC)ccc1C(=O)N[C@H]1C2CC3CC1C[C@](O)(C3)C2`, the logD in data set [1] stood at 3.3. Further, in data set [2], the bioavailability was determined as 30%.

With `CCCSc1nc(NC)ncc1C(=O)N[C@H]1C2CC3CC1C[C@](O)(C3)C2`, the logD in data set [1] worked out at 2.9.

`CCCSc1nc(N(C)C)ccc1C(=O)N[C@H]1C2CC3CC1C[C@](O)(C3)C2`: the pH-dependent lipophilicity (logD) in data set [1] stood at 3.8. The bioavailability in data set [2] worked out at 24%.

With `CCCSc1nc(N(C)C)ncc1C(=O)N[C@H]1C2CC3CC1C[C@](O)(C3)C2`, the logD in data set [1] was 3.4.

As for `CCCSc1nc(N2CCOCC2)ccc1C(=O)N[C@H]1C2CC3CC1C[C@](O)(C3)C2`, the logD in data set [1] is 2.9. The molecule further gave a Vdss in the data set on Canis familiaris of 0.5 L/kg. In addition, the bioavailability in data set [2] is 64%; in data set [4], 0%.

On to `CCCSc1nc(N2CCOCC2)ncc1C(=O)N[C@H]1C2CC3CC1C[C@](O)(C3)C2`, for which the logD in data set [1] came to 2.8. This molecule displayed a Cmax in data set [3] of 40 nM. The molecule also displayed a Vdss in the data set on Canis familiaris of 0.7 L/kg. The results for the bioavailability in data set [2] and in data set [4] were 83% and 10%, respectively.

With `CCCCc1nc(C)ncc1C(=O)N[C@H]1C2CC3CC1C[C@](O)(C3)C2`, in data set [1], the logD was 1.6. The bioavailability in data set [2] was 98%.

As for `Cc1ncc(C(=O)N[C@H]2C3CC4CC2C[C@](O)(C4)C3)c(C(C)(C)C)n1`, in data set [1], the logD came out at 1.9. The bioavailability in data set [2] is 84%.

`Cc1ncc(C(=O)N[C@H]2C3CC4CC2C[C@](O)(C4)C3)c(CC(C)C)n1`: the logD in data set [1] was 1.4. For the same molecule, in data set [2], the bioavailability was 100%.

For `Cc1ncc(C(=O)N[C@H]2C3CC4CC2C[C@](O)(C4)C3)c(CC2CC2)n1`, the logD in data set [1] is 1.2.

With `Cc1ncc(C(=O)N[C@H]2C3CC4CC2C[C@](O)(C4)C3)c(CC2CCCC2)n1`, in data set [1], the logD came out at 2.1. Also, the bioavailability in data set [2] was 50%.

Regarding `Cc1ncc(C(=O)N[C@H]2C3CC4CC2C[C@](O)(C4)C3)c(-c2ccccc2)n1`, the pH-dependent lipophilicity (logD) in data set [1] amounted to 1.1.

Turning to `Cc1ncc(C(=O)N[C@H]2C3CC4CC2C[C@](O)(C4)C3)c(C2CC2)n1`, the logD in data set [1] stood at 1.2.

Turning to `Cc1ncc(C(=O)N[C@H]2C3CC4CC2C[C@](O)(C4)C3)c(C2CCCC2)n1`, the logD in data set [1] worked out at 2. In data set [3], this molecule returned a Cmax of 170 nM. The molecule also registered a Vdss with Canis familiaris of 0.9 L/kg. Also, the bioavailability in data set [2] is 77%; in data set [4], 58%.

`Cc1ccc(C(=O)N[C@H]2C3CC4CC2C[C@](O)(C4)C3)c(C2CC2)n1`: the logD in data set [1] is 1.6. Besides, in data set [3], the concentration peaked (Cmax) at 260 nM. The molecule further displayed a Vdss with Canis familiaris of 0.3 L/kg. Moreover, the bioavailability in data set [2] turned out to be 75%; in data set [4], 37%.

`O=C(N[C@H]1C2CC3CC1C[C@](O)(C3)C2)c1ccc(N2CCOCC2)nc1C1CC1` gave a logD in data set [1] of 2. In data set [3], the Cmax was found to be 40 nM. This molecule also displayed a Vdss with Canis familiaris of 0.6 L/kg. Also, the bioavailability was 100% in data set [2] and 25% in data set [4].

In data set [1], `CCCOc1nc(N2CCOCC2)ccc1C(=O)N[C@H]1C2CC3CC1C[C@](O)(C3)C2` registered a log distribution coefficient (logD) of 3.8. Besides, in data set [2], the bioavailability stood at 31%.

In data set [1], `Cc1nc(N2CCOCC2)ncc1C(=O)N[C@H]1C2CC3CC1C[C@](O)(C3)C2` returned a logD of 1.2.

The molecule `CC(C)(C)c1nc(N2CCOCC2)ncc1C(=O)N[C@H]1C2CC3CC1C[C@](O)(C3)C2` yielded a logD in data set [1] of 2.6. Besides, the bioavailability in data set [2] stood at 100%.

One may read the Papp A→B as how fast a substance crosses the layer from the apical side. What is called solubility is the concentration that dissolves in the medium under given conditions. As a reminder, the Papp B→A is how fast a substance crosses the layer from the basolateral side. On to `O=C(N[C@H]1C2CC3CC1C[C@](O)(C3)C2)c1cnc(N2CCOCC2)nc1C1CC1`, for which the logD in data set [1] worked out at 2.1. Further, the Cmax in data set [3] worked out at 360 nM. Moreover, the Papp A→B at 10 µM in data set [5] was determined as 19 ×10⁻⁶ cm/s. In the data set with Canis familiaris, the Vdss worked out at 0.9 L/kg. Moreover, in data set [6], the solubility at 24 h came out at 240 µM (≈ 95.6 µg/mL). In addition, the bioavailability in data set [2] and in data set [4] was 100% each time. For the same molecule, the Papp B→A at 10 µM in data set [7] amounted to 30 ×10⁻⁶ cm/s.

With `O=C(N[C@H]1C2CC3CC1C[C@](O)(C3)C2)c1cnc(N2CCOCC2)nc1C1CCC1`, the logD in data set [1] was found to be 2.4. The bioavailability in data set [2] was 45%.

`O=C(N[C@H]1C2CC3CC1C[C@](O)(C3)C2)c1cnc(N2CCOCC2)nc1C1CCCC1` came in with a logD in data set [1] of 3. The bioavailability in data set [2] amounted to 67%.

In the case of `O=C(N[C@H]1C2CC3CC1C[C@](O)(C3)C2)c1cnc(N2CCOCC2)nc1C1CCCCC1`, in data set [1], the logD is 3.2. In data set [2], the bioavailability came to 31%.

`CC1(c2nc(N3CCOCC3)ncc2C(=O)N[C@H]2C3CC4CC2C[C@](O)(C4)C3)CC1` returned a logD in data set [1] of 1.8.

In the case of `CCCOc1nc(N2CCOCC2)ncc1C(=O)N[C@H]1C2CC3CC1C[C@](O)(C3)C2`, in data set [1], the logD was 3. Besides, in data set [2], the bioavailability worked out at 36%.
